# Screening results deposited in PubChem by PCMD.
# This excerpt belongs to a sample that is enriched for hits.
# Yeast eIF2B: GCN4-lacZ reporter reduction in eIF2B-epsilon mutant yeast, primary screen, S. cerevisiae, eIF2B-epsilon R284H, Beta-Glo luminescence; 27,000 compounds, 0.91% hits; inhibition, % at 25 µM (by protocol);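 active = mutant luminescence inhibited past about 50% while wild type luminescence and mutant growth stay under set limits, limit read from the data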
#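 Times: 16 h growth with compound at 30 °C, 90 min Beta-Glo step; Assay system: yeast eIF2B-epsilon R284H mutant carrying GCN4–beta-galactosidase fusion; Measure: % inhibition of reporter signal and growth versus controls; Dosing: one concentration, 25 µM, 0.25% DMSO; Buffer or medium: YPD yeast growth medium; Measured by: Beta-Glo luminescence plus absorbance at 595 nm.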
# Starred values were filed as active, the others as inactive.
SMILES,Yeast eIF2B
Cc1c(C(=O)N2CCN(c3ccccc3F)CC2)sc2nc(-c3ccccc3)cn12,60*
Cc1cccc(C(=O)Nc2cccc(C(=O)N3CCOCC3)c2)c1,22
O=C(CSc1nc(-c2ccco2)cc(C(F)(F)F)n1)NCCc1ccccc1,21
CN=C1S/C(=C\c2cccn2-c2cccc(Br)c2)C(=O)N1C,21
O=C(Nc1c(C(=O)N2CCOCC2)cnn1-c1ccccc1Cl)c1ccco1,19
COc1nc2c(C)cccc2cc1-c1noc(-c2ccco2)n1,27
COc1cc(S(=O)(=O)N(Cc2ccccn2)Cc2ccco2)ccc1-n1cnnn1,-2
CC(C)N(C#N)c1nc(N2CCOCC2)nc(N2CCOCC2)n1,16
COc1cc(S(=O)(=O)N(Cc2ccc(C)cc2)Cc2ccco2)ccc1-n1cnnn1,13
CCc1nccn1S(=O)(=O)c1ccc(Br)cc1Br,-9
COc1cc(C(=S)N2CCCC2)cc(OC)c1O,57*
CCn1nc(C)c(NS(=O)(=O)c2ccccc2)c1C,-32
CCn1c(=O)cc(OCC(=O)N(C)C2CCCCC2)c2ccccc21,22
CCn1c(SCC(=O)Nc2ccc(C)cc2)nnc1-c1ccc(O)cc1,16
CCCCCOC(=O)Cn1c(SCC(=O)Nc2ccccc2)nc2c1c(=O)[nH]c(=O)n2C,60*
COc1ccc(N/C=C(\C#N)c2nc3ccccc3n2C)c(OC)c1,58*
C=CCOc1ccccc1/C=c1\sc2nc(=O)c(C)nn2c1=O,7
COC(=O)CSc1nc(-c2cccs2)ccc1C#N,26
Nc1nnc(CC(=O)NCc2ccccc2)s1,-3
CC1CCC(C(C)C)C(OC(=O)CSc2n[nH]c(=O)[nH]c2=O)C1 (configuration not stated),-64
COc1ccc2[nH]c(=O)c(CN(Cc3nnnn3Cc3ccc(F)cc3)CC3CCCO3)cc2c1 (configuration not stated),5
COc1ccc(Cc2nnc(NC(=O)c3ccco3)s2)cc1,7
CC(C)(C)CC(=O)Nc1ccc(Nc2ccccc2)cc1,4
Cc1cc(C)c(C(N)=O)c(Nc2ccc3c(c2)OCCO3)n1,-6
Cc1cc(=O)oc2cc(OCC(=O)N3CCc4ccccc4C3)ccc12,13
SMILES,Yeast eIF2B
CCCCn1c(SCC(=O)Nc2cc(C)on2)nc2ccccc2c1=O,18
CCOCC(=O)Nc1cccc(NC(C)=O)c1,72*
CCC(=O)Nc1ccc(S(=O)(=O)Nc2cccc(C)c2)cc1OC,-31
O=C(Nc1cccnc1)c1cc2nc(C3CC3)cc(C(F)(F)F)n2n1,-1
CCS(=O)(=O)n1nc(-c2ccccc2)nc1SC,-8
O=S(=O)(NC1CCCCC1)c1ccc(Cl)s1,14
Cc1cc(C)c(C(=O)c2ccc(C(=O)NC(C)(C)C)cc2)c(C)c1,-19
COc1cccc(C(=O)Nc2cccc(C(=O)N3CCOCC3)c2)c1,59*
CC(C)CN1C(=S)SC(C)(C)C1n1oc(=O)n(-c2ccc(Cl)cc2)c1=O (configuration not stated),9
O=C(NC1CCCC1)C(c1ccc(O)cc1)N(CC1CCCO1)C(=O)C1COc2ccccc2O1 (configuration not stated),21
CCOc1cccc(-c2nnc3sc(-c4ccc(C)cc4)nn23)c1,36
O=c1c(Cl)c(NCCCO)cnn1-c1nc2ccccc2[nH]1,56*
CCOC(=O)c1nn(-c2cccc(Cl)c2)c2nc(CC(C)C)c(C#N)c(=O)n12,50*
Cc1nn2c(C)c(C(=O)Nc3ccccc3)cnc2c1C#N,-10
COc1cc(S(=O)(=O)N(Cc2cccnc2)Cc2ccco2)ccc1-n1cnnn1,53*
OCCN1CCN(c2nc(-c3ccccc3)nc3c2oc2ccccc23)CC1,27
COc1cc(CN2C(=O)C(NC(=O)c3ccco3)(C(F)(F)F)C3=C2CC(C)(C)CC3=O)cc(OC)c1 (configuration not stated),15
CCOC(=O)c1c(N)nn(C(=O)C(C)C)c1-c1ccc(OC)cc1,12
Cc1ccnc(NC(=O)CCC(=O)N(CC(=O)NC2CCCCC2)CC2CCCO2)c1 (configuration not stated),-8
Cc1cccc2cc(CN(CC3CCCO3)C(=O)c3ccco3)c(=O)[nH]c12 (configuration not stated),12
CC(C)CNC(=O)c1cc2nc(C3CC3)cc(C(F)(F)F)n2n1,57*
CCOC(=O)N1CCN(C(=O)c2ccc(NC(=O)CC)cc2)CC1,14
CC1(C)Cc2ccccc2C2CC(O)C(=O)N21 (configuration not stated),-3
COc1ccc(CCn2c(C)c(C(C)=O)c3cc(OC(=O)c4ccco4)ccc32)cc1OC,-11
COc1ccc(-n2c3c(cc(C(=O)N4CCCCC4)c2=O)C(=O)CC(C)(C)C3)cc1,7
O=C1CCCc2nc3nc4ccccc4n3cc21,2
O=C(CCn1c(=S)[nH]c2ccccc2c1=O)N1CCN(c2ccccn2)CC1,20
CCOc1ccc(NC2=NCC(=O)N2Cc2cccs2)cc1,-3
COc1ccccc1Nc1nc(C)cc(C)c1C(N)=O,52*
COc1ccccc1NC(=O)c1ccccc1NS(C)(=O)=O,13
